For test [1], the target named is Epidermal growth factor receptor (Homo sapiens, UniProt P00533). Put plainly: Inhibition of EGFR phosphorylation in human A431 cells after 10 mins by FLISA. In kind it is cell-based, A-431.
The target of test [2] is T1, Platelet-derived growth factor receptor beta (Homo sapiens, UniProt P09619). Kind of test: Inhibition of PDGFRbeta phosphorylation in human SF539 cells after 10 mins by FLISA.
Test [3] concerns the target T2, Vascular endothelial growth factor receptor 2 (Homo sapiens, UniProt P35968). Kind of test: Inhibition of VEGFR2 phosphorylation in human U251 cells after 10 mins by FLISA. In kind it is cell-based, U-251.
Test [4] has as its target Vascular endothelial growth factor receptor 1 (Homo sapiens, UniProt P17948). Kind of test: Inhibition of VEGFR1 phosphorylation in human A498 cells after 10 mins by FLISA. In kind it is cell-based.
For the next test, the system named is A-431. Kind of test: Antiproliferative activity against human A431 cells after 48 hrs by quant dye staining-based UV spectroscopy. In kind it is functional, cell-based. Conditions: A-431, 48 h.
Test [5] addresses T2, Vascular endothelial growth factor receptor 2. Kind of test: Ratio of semaxanib IC50 to compound IC50 for VEGFR2 phosphorylation in human U251 cells. Conditions: U-251. In kind it is cell-based.
Test [6] concerns B16-F10. Kind of test: Antitumor activity against mouse B16F10 cells xenografted in NCr nu/nu mouse assessed as inhibition of lung metastasis at 35 mg/kg, ip administered after 9 days of tumor implantation for weekly 3 times measured on day 28 post-implantation by hematoxylin-eosin staining. In kind it is functional, organism-based. Further details: dose 35 mg/kg. The gist of the method:
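Male athymic NCr nu/nu mice (8 weeks) received 50,000 B16-F10 cells SQ behind the ear, 5–6/group, two experiments. Drug given IP in sterile water (from 30 mM DMSO stocks) Mon/Wed/Fri starting day 9; shams received water. On day 28 lungs excised, formalin-fixed, paraffin-embedded. Metastases per lung lobe counted on three H&E sections. Mean ± SEM, one-way ANOVA with Neuman-Keuls.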

The subject of test [7] is B16-F10. Kind of test: Antitumor activity against mouse B16F10 cells xenografted in NCr nu/nu mouse assessed as inhibition of tumor growth at 35 mg/kg, ip administered after 9 days of tumor implantation for weekly 3 times measured on day 28 post-implantation. It counts as functional, organism-based. Further details: dose 35 mg/kg. The gist of the method:
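B16-F10 cells (50,000) implanted SQ behind the ear of 8-week-old male athymic NCr nu/nu mice, 5–6/group, two experiments. IP dosing in sterile water (from 30 mM DMSO stocks) Mon/Wed/Fri from day 9; water-only shams. Length, width and depth measured by calipers three times weekly; volume = L×W×D. Growth rate is the linear-regression slope from day 9 to day 28. Mean ± SEM, one-way ANOVA.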

For test [8], the system named is B16-F10. Put plainly: Antitumor activity against mouse B16F10 cells xenografted in NCr nu/nu mouse assessed as antiangiogenic activity-related decrease in tumor vascularity at 35 mg/kg, ip administered after 9 days of tumor implantation for weekly 3 times measured on day 28 post-implantation. It counts as functional, organism-based. Further details: dose 35 mg/kg. The gist of the method:
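50,000 B16-F10 melanoma cells injected SQ behind the ear of 8-week-old male athymic NCr nu/nu mice, 5–6 animals/group, two experiments. IP dosing in sterile water (from 30 mM DMSO stocks) Mon/Wed/Fri from day 9; shams got water. Tumors excised day 28, formalin-fixed, paraffin-embedded, H&E stained. Vessels counted per unit area in 5 fields at 100× and averaged. Mean ± SEM, one-way ANOVA, Neuman-Keuls.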

Test [9] has as its target T1, Platelet-derived growth factor receptor beta. Kind of test: Inhibition of PDGF-stimulated PDGFRbeta phosphorylation expressed in human SF-539 cells by chemiluminescence assay.
Test [10] has as its system B16-F10. Conditions: Mus musculus, 10 mg/kg.
Test [11] deals with B16-F10. Conditions: Mus musculus, 10 mg/kg. This is another data set of the same source.
For test [12], the system named is B16-F10. Conditions: Mus musculus, 10 mg/kg. The source holds these as a separate data set.

Molecules are shown by their SMILES. Activity calls are given as the source filed them. No cut-off for these calls is given here.

Usually IC50 stands for the concentration that inhibits the measured activity by half. Lower therefore signals greater potency in that assay.

T1 sequence (P09619 whole entry): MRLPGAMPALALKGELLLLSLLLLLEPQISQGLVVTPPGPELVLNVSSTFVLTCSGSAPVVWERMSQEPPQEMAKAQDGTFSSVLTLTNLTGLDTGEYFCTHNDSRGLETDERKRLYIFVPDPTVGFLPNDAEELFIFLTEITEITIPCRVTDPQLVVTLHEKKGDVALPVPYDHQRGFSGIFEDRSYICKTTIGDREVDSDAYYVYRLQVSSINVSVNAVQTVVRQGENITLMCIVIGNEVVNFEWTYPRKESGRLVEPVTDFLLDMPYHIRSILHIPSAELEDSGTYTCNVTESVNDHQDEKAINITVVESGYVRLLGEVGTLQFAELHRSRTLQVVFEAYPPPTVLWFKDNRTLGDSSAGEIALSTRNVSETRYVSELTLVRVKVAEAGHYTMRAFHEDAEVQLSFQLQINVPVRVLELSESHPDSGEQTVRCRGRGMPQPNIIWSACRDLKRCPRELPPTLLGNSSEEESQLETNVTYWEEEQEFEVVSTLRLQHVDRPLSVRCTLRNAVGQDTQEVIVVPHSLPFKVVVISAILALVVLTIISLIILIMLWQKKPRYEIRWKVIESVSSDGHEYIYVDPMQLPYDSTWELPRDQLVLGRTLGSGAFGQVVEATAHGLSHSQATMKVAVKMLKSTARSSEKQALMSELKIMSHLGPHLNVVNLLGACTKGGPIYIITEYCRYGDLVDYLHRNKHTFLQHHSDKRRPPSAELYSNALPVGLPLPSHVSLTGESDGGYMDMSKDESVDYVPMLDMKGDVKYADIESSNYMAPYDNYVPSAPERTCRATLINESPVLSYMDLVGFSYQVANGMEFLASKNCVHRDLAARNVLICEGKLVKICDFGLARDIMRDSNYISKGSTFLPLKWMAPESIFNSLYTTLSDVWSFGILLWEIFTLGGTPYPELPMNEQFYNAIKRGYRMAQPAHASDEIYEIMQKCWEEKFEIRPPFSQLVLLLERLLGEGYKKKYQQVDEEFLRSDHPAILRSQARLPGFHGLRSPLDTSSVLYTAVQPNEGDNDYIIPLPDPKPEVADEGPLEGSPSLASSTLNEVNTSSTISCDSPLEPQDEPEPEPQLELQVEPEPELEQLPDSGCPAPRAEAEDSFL
T2 sequence (P35968 whole entry): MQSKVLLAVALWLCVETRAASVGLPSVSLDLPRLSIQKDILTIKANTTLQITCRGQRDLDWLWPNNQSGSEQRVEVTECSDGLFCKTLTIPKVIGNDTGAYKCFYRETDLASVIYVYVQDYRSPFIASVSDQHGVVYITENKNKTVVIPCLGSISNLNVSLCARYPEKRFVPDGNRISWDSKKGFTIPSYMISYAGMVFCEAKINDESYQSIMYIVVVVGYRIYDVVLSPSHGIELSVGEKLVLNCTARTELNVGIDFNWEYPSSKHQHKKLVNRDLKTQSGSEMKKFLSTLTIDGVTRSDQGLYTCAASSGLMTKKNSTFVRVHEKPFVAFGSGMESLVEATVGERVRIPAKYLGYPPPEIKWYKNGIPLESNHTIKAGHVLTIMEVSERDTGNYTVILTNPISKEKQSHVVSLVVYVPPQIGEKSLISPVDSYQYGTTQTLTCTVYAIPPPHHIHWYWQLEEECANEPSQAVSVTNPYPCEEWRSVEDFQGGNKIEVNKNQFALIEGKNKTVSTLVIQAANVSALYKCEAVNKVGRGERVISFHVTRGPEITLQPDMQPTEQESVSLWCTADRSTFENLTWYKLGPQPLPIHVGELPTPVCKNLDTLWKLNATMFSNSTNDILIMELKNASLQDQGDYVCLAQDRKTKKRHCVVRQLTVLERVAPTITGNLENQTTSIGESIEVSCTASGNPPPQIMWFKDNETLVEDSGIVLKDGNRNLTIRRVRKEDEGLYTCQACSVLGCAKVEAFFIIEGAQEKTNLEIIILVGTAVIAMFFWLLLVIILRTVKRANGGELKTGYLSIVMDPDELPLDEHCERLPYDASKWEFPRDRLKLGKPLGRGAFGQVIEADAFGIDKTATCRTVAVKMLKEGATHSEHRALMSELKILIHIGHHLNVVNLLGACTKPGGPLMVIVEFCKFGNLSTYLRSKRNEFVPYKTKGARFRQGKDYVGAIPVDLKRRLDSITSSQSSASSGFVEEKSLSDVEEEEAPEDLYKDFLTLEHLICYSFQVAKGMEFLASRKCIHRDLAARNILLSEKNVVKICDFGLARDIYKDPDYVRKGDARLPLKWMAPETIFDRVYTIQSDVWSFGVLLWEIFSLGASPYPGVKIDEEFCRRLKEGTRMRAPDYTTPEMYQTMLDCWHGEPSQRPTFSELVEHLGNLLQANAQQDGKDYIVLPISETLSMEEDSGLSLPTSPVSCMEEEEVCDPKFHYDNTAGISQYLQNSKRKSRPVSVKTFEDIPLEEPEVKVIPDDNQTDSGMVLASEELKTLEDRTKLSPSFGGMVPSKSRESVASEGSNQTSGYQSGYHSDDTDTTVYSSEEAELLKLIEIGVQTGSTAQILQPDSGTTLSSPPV
Epidermal growth factor receptor, sequence (P00533 whole entry): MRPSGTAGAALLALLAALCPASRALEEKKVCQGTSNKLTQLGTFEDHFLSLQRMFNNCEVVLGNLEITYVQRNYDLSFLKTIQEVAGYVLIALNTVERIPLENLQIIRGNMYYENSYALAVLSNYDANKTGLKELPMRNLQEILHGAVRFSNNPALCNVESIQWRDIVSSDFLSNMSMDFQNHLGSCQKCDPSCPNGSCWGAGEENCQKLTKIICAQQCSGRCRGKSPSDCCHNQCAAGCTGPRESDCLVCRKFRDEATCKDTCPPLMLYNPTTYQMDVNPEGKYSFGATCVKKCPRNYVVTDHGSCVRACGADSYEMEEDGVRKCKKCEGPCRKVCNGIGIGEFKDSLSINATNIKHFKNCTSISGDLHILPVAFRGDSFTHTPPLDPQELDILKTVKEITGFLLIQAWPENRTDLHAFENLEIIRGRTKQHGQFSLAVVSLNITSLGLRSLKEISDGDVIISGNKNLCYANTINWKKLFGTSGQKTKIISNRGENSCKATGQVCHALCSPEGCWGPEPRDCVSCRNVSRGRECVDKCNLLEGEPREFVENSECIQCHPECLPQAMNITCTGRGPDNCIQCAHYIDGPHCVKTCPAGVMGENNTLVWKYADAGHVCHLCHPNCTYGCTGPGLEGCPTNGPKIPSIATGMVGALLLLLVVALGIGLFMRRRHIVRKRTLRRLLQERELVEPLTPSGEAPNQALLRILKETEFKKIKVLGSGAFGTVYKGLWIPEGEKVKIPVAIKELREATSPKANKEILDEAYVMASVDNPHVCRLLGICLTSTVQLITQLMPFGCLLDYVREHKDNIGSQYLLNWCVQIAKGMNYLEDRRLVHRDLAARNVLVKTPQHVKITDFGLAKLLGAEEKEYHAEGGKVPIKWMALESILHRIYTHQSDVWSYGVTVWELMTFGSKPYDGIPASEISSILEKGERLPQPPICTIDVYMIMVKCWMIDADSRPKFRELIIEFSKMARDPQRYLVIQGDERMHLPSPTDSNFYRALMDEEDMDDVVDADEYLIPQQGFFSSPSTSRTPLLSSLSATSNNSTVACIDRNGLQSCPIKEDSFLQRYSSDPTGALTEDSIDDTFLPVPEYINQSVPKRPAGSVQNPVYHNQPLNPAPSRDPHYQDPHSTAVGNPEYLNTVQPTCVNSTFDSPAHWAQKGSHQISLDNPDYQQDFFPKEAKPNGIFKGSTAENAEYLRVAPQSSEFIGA
Vascular endothelial growth factor receptor 1, sequence (P17948 whole entry): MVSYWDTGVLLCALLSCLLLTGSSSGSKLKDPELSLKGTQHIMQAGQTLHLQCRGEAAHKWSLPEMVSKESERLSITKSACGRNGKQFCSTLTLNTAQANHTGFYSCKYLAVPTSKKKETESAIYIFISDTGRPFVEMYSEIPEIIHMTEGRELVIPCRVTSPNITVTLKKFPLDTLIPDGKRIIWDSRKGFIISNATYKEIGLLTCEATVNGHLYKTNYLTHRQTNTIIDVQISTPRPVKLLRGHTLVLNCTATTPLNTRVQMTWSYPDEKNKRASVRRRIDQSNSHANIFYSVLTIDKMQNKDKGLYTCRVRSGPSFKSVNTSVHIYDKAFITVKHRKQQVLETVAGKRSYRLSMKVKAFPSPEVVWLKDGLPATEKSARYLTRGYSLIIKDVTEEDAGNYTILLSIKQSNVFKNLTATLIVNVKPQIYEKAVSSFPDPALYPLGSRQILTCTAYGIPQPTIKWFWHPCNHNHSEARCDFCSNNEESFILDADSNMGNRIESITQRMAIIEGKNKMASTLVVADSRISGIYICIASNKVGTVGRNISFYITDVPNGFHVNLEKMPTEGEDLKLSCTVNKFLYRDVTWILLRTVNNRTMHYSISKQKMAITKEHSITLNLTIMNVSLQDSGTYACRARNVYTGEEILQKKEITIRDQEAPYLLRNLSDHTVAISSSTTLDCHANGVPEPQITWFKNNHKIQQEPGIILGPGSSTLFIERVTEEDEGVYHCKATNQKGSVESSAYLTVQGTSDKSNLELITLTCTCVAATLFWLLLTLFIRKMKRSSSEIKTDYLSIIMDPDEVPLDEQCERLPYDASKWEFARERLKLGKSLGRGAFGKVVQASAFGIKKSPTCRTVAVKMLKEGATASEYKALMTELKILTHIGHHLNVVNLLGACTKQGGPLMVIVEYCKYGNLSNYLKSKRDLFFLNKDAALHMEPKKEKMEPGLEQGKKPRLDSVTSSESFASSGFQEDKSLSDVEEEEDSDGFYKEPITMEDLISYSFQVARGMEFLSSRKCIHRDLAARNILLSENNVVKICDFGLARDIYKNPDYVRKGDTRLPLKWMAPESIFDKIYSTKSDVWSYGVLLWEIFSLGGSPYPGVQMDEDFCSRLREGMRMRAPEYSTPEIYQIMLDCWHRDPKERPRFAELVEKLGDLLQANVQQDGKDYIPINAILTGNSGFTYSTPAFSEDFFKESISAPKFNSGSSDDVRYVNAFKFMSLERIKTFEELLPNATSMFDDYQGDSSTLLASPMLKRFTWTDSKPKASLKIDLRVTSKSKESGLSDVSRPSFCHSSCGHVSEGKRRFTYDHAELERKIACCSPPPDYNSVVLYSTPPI

On to `CC(C)c1ccccc1Nc1nc(N)nc2[nH]c(Cc3ccc(Cl)cc3Cl)cc12`, for which the IC50 is 96.4 µM in test [1]; 43 µM in [2]; more than 300 µM in test [3]; 163 µM in [4]; 160 µM in the test with A-431.
For `FC(F)(F)c1cccc(Nc2ncnc3[nH]c(Cc4ccc(Cl)cc4Cl)cc23)c1` the same measures were 33.1 µM, 110 µM, more than 300 µM, more than 300 µM and more than 300 µM.
For `Clc1ccc(Cc2cc3c(Nc4cccc(Br)c4)ncnc3[nH]2)c(Cl)c1`, the IC50 was more than 300 µM in test [1]; 220 µM in [2]; more than 300 µM in test [3]; 151 µM in test [4]; 4.5 µM with A-431.
Regarding `Nc1nc(Nc2ccc(Cl)cc2F)c2cc(Cc3ccc(Cl)cc3Cl)[nH]c2n1`, the IC50 turned out to be 2.5 µM in test [1]; 24.6 µM in [2]; 45.7 µM in test [3]; 70.9 µM in [4]; 4.9 µM in the test with A-431. Moreover, the Ratio IC50 in test [5] stood at 0.26.
On to `C#Cc1cccc(Nc2nc(N)nc3[nH]c(Cc4ccc(Cl)cc4Cl)cc23)c1`, for which the IC50 in test [1] was 55.2 µM; in test [2] it was more than 300 µM; in test [3], 85.6 µM; in test [4] it was more than 300 µM; in the test with A-431 it was 9.5 µM.
As for `CC(C)c1ccc(Nc2nc(N)nc3[nH]c(Cc4ccc(Cl)cc4Cl)cc23)cc1`, the IC50 in [1] was determined as 45.6 µM; in [2] it was 175 µM; in [3], 1.4 µM; in [4] it was 157 µM; in the test on A-431 it was 26.2 µM. Moreover, the Ratio IC50 in [5] was determined as 8.
`C#Cc1cccc(Nc2ncnc3[nH]c(Cc4ccc(Cl)cc4Cl)cc23)c1`: the IC50 in [1] was more than 300 µM; in test [2] it was 142 µM; in [3], more than 300 µM; in [4], more than 300 µM; in the test on A-431, more than 300 µM.
Consider `Nc1nc(Nc2ccc(Br)cc2Cl)c2cc(Cc3ccc(Cl)cc3Cl)[nH]c2n1`, for which the IC50 is more than 300 µM in test [1]; more than 300 µM in test [2]; 0.1 µM in test [3]; more than 300 µM in test [4]; 16.2 µM with A-431. For the same molecule, in [5], the Ratio IC50 turned out to be 100. Moreover, the inhibition result in the test with B16-F10 [6], in the test on B16-F10 [7] and with B16-F10 [8] was “Active” each time.
`Cc1ccccc1Cc1cc2c(Nc3cccc(Br)c3)nc(N)nc2[nH]1`: the inhibition entry in the test with B16-F10 [6], in the test with B16-F10 [7] and in the test with B16-F10 [8] was “Active” in each case. The molecule further displayed a half-maximal inhibitory concentration (IC50) in test [2] of more than 50 µM.
On to `COc1ccc(OC)c(Cc2cc3c(Nc4cccc(Br)c4)ncnc3[nH]2)c1`, for which the IC50 is more than 300 µM in test [1]; 171 µM in [2]; more than 300 µM in test [3]; more than 300 µM in test [4]; 191 µM in the test with A-431.
With `Cc1[nH]c(/C=C2\C(=O)Nc3ccccc32)c(C)c1CCC(=O)O` [ORANTINIB], it took 0.1 µM to reach half-maximal inhibition in test [9] (IC50). For the same molecule, the inhibition entry in the test with B16-F10 [10], with B16-F10 [11] and in the test on B16-F10 [12] was “Active” in each case.
For `Nc1nc(Nc2cccc(C(F)(F)F)c2)c2cc(Cc3ccc(Cl)cc3Cl)[nH]c2n1`, the IC50 in test [1] is 27.2 µM; in [2], more than 300 µM; in test [3], more than 300 µM; in [4] it was 156 µM; with A-431 it was 195 µM.
For `Nc1nc(Nc2ccc(C(F)(F)F)c(F)c2)c2cc(Cc3ccc(Cl)cc3Cl)[nH]c2n1`, the IC50 in test [1] was 91.7 µM; in [2], more than 300 µM; in test [3], 113 µM; in [4], more than 300 µM; in the test on A-431, 13.8 µM.
`Nc1nc(Nc2cccc(F)c2)c2cc(Cc3ccc(Cl)cc3Cl)[nH]c2n1`: the IC50 is 162 µM in [1]; 183 µM in test [2]; 0.3 µM in test [3]; 163 µM in test [4]; 45.2 µM with A-431. In addition, the Ratio IC50 in test [5] turned out to be 40.
`Cc1ccccc1Cc1cc2c(Nc3cccc(Br)c3)ncnc2[nH]1`: the IC50 in test [1] is more than 300 µM; in test [2], 182 µM; in test [3] it was 27.2 µM; in [4], more than 300 µM; in the test on A-431 it was 9.5 µM.

The values above are taken from ChEMBL document CHEMBL1157126, “Synthesis and biological activity of N(4)-phenylsubstituted-6-(2,4-dichloro phenylmethyl)-7H-pyrrolo[2,3-d]pyrimidine-2,4-diamines as vascular endothelial growth factor receptor-2 inhibitors and antiangiogenic and antitumor agents” (Bioorg Med Chem, 2010).
